From ChEMBL document CHEMBL1649230, “Aryl rhodanines specifically inhibit staphylococcal and enterococcal biofilm formation” (Antimicrob Agents Chemother, 2009)
Active and inactive are the calls of the source. The calls are words filed in the database; no cut-off is given here.

Columns and labels:
[1] = system: Enterococcus faecalis; assay: Antimicrobial activity against vancomycin-resistant Enterococcus faecalis isolate F177 on medical grade silicone disk assessed as inhibition of bacterial biofilm after 18 hrs by broth microdilution method; type: functional
Method in brief: (§1)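 Medical-grade silicone disks glued to 24-well plate bottoms. Compound added to a 1:100 overnight-culture inoculum (0.5× TSB, 1% glucose) at 2% DMSO final; ≥3 wells each, ~18 h at 37°C. Washed with water, heat-fixed 60°C 60 min, stained with 0.06% crystal violet, eluted with 30% acetic acid, OD600 read. Repeated ≥3 times.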

[2] = system: Enterococcus faecalis; assay: Antimicrobial activity against vancomycin-resistant Enterococcus faecalis isolate F217 on medical grade silicone disk assessed as inhibition of bacterial biofilm after 18 hrs by broth microdilution method; type: functional; method in brief: as §1
[3] = system: Enterococcus faecalis; assay: Antimicrobial activity against vancomycin-resistant Enterococcus faecalis isolate F317 on medical grade silicone disk assessed as inhibition of bacterial biofilm after 18 hrs by broth microdilution method; type: functional; method in brief: as §1
[4] = system: Enterococcus faecalis; assay: Antimicrobial activity against vancomycin-resistant Enterococcus faecalis isolate F217 assessed as inhibition of bacterial biofilm after 18 hrs by broth microdilution method; type: functional
Method in brief: (§2)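 Biofilm MBIC on tissue culture-treated polystyrene 96-well plates. Twofold dilutions, 0.2 to 100 μM final, with 2% DMSO final. Inoculum was an overnight culture diluted 1:100 (~5 × 10^6 cells/well) in 0.5× TSB plus 1% glucose, grown 18 h at 37°C. Wells washed, heat-fixed 60°C 60 min, stained with 0.06% crystal violet, OD600 read. MBIC is the lowest concentration giving ≥80% inhibition versus untreated; geometric mean of ≥3 experiments.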

[5] = system: Staphylococcus aureus; assay: Antimicrobial activity against Staphylococcus aureus ATCC 35556 assessed as inhibition of primary adhesion of bacterial biofilm to polystyrene surface under static condition pretreated with 4 times compound MBIC for 30 mins measured after 30 mins by fluorescence emission using BaclLight Live Dead stain; type: functional
Method in brief: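 PBS suspension of mid-log S. aureus ATCC 35556 exposed to compound in tubes for 30 min at 37°C. Cells centrifuged to remove free compound and resuspended in PBS at the original density. They were then placed on tissue culture-treated polystyrene for 30 min at 37°C. Wells washed, BacLight Live/Dead fluorescence read (ex 485, em 530 nm). Fraction adherent calculated versus untreated.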

[6] = system: Staphylococcus aureus; assay: Antimicrobial activity against community acquired methicillin-resistant Staphylococcus aureus isolate 35392 assessed as inhibition of bacterial biofilm after 18 hrs by broth microdilution method; type: functional; method in brief: as §2
[7] = system: Staphylococcus aureus; assay: Antimicrobial activity against Staphylococcus aureus ATCC 35556 assessed as inhibition of primary adhesion of bacterial biofilm to silicone disk surface under static condition at 4 times MBIC after 30 mins by fluorescence emission using BaclLight Live Dead stain; type: functional, organism-based
Method in brief: (§3)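 Mid-log S. aureus ATCC 35556 (OD600 0.5) grown in TSB at 37°C, washed, resuspended in PBS. Compound added (0× to 8× MBIC, 2% DMSO). Suspension placed on tissue culture-treated polystyrene or PVC 96-well plates (eight wells per level) or silicone disks in 24-well plates (three wells). Incubated 30 min at 37°C, then washed. BacLight Live/Dead fluorescence read (ex 485, em 530 nm). Result given as fraction adherent versus untreated.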

[8] = system: Staphylococcus aureus; assay: Antimicrobial activity against Staphylococcus aureus ATCC 35556 assessed as effect on protein synthesis at 30 ug/ml; type: functional, organism-based
[9] = system: Staphylococcus aureus; assay: Antimicrobial activity against Staphylococcus aureus ATCC 35556 assessed as inhibition of primary adhesion of bacterial biofilm to polystyrene surface under static condition at 0.5 times MBIC after 30 mins by fluorescence emission using BaclLight Live Dead stain; type: functional, organism-based; method in brief: as §3
[10] = system: Staphylococcus aureus; assay: Antimicrobial activity against Staphylococcus aureus ATCC 35556 assessed as inhibition of primary adhesion of bacterial biofilm to silicone disk under static condition at MBIC after 30 mins by fluorescence emission using BaclLight Live Dead stain; type: functional, organism-based; method in brief: as §3
[11] = system: Staphylococcus aureus; assay: Antimicrobial activity against Staphylococcus aureus ATCC 35556 assessed as inhibition of primary adhesion of bacterial biofilm to PVC surface under static condition at MBIC after 30 mins by fluorescence emission using BaclLight Live Dead stain; type: functional, organism-based; method in brief: as §3
[12] = system: Staphylococcus aureus; assay: Antimicrobial activity against Staphylococcus aureus ATCC 35556 assessed as effect on protein synthesis at 15 ug/ml; type: functional, organism-based
[13] = system: Staphylococcus aureus; assay: Antimicrobial activity against Staphylococcus aureus ATCC 35556 assessed as inhibition of primary adhesion of bacterial biofilm to PVC surface under static condition at 4 times MBIC after 30 mins by fluorescence emission using BaclLight Live Dead stain; type: functional, organism-based; method in brief: as §3
[14] = system: Staphylococcus aureus; assay: Antimicrobial activity against community acquired methicillin-resistant Staphylococcus aureus isolate 27687 assessed as inhibition of bacterial biofilm after 18 hrs by broth microdilution method; type: functional; method in brief: as §2
[15] = system: Enterococcus faecalis; assay: Antimicrobial activity against Enterococcus faecalis ATCC 51299 on medical grade silicone disk assessed as inhibition of bacterial biofilm after 18 hrs by broth microdilution method; type: functional
[16] = system: Staphylococcus aureus; assay: Antimicrobial activity against Staphylococcus aureus ATCC 35556 on medical grade silicone disk assessed as inhibition of bacterial biofilm after 18 hrs by broth microdilution method; type: functional, organism-based
[17] = system: Staphylococcus aureus; assay: Antimicrobial activity against Staphylococcus aureus ATCC 35556 assessed as inhibition of bacterial biofilm formation at 4 times MBIC measured after 6 hrs; type: functional, organism-based
[18] = system: Staphylococcus aureus; assay: Antimicrobial activity against community acquired methicillin-resistant Staphylococcus aureus isolate 43349 assessed as inhibition of bacterial biofilm after 18 hrs by broth microdilution method; type: functional; method in brief: as §2
[19] = system: Staphylococcus aureus; assay: Effect on PNAG synthesis in Staphylococcus aureus ATCC 35556 by dot blot Western analysis; type: functional, organism-based
Method in brief: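 PNAG extracts were made from S. aureus ATCC 35556 grown with compound at 0× to 8× MBIC. Extracts were serially diluted 1:4, spotted onto nitrocellulose and probed with WGA-HRP, detected by chemiluminescent substrate on film. A PNAG-defective Δica::Tc strain extract served as the specificity control.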

[20] = system: Staphylococcus aureus; assay: Antimicrobial activity against Staphylococcus aureus ATCC 35556 assessed as inhibition of bacterial biofilm formation at 4 times MBIC measured after 4 hrs; type: functional, organism-based
[21] = system: Staphylococcus epidermidis; assay: Antimicrobial activity against methicillin-resistant Staphylococcus epidermidis GTC 18972 assessed as inhibition of bacterial biofilm after 18 hrs by broth microdilution method; type: functional; method in brief: as §2
[22] = system: Staphylococcus aureus; assay: Inhibition of […] of Staphylococcus aureus ATCC 35556 assessed as level of beta-galactosidase activity at 8 times MBIC by Miller assay; type: functional, organism-based
Method in brief: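 Stationary-phase autolysis used ATCC 35556 carrying pAJ22, inoculated 1:100 from overnight culture into TSB with 6 μg chloramphenicol/ml and varying compound. Cultures were shaken at 250 rpm, 37°C, for 96 h, sampling OD600 and cell-free supernatants over time. Released β-galactosidase in supernatants was assayed with o-nitrophenyl-β-d-galactopyranoside and reported in Miller units.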

[23] = system: Staphylococcus epidermidis; assay: Antimicrobial activity against Staphylococcus epidermidis ATCC 35984 on medical grade silicone disk assessed as inhibition of bacterial biofilm after 18 hrs by broth microdilution method; type: functional; method in brief: as §1
[24] = system: Staphylococcus aureus; assay: Antimicrobial activity against Staphylococcus aureus ATCC 35556 assessed as inhibition of primary adhesion of bacterial biofilm to silicone disk at MBIC after 30 mins by fluorescence emission using BaclLight Live Dead stain
[25] = system: Staphylococcus aureus; assay: Antimicrobial activity against Staphylococcus aureus ATCC 35556 assessed as inhibition of planktonic cell growth at 8 times MBIC; type: functional, organism-based
[26] = system: Staphylococcus aureus; assay: Antimicrobial activity against Staphylococcus aureus ATCC 35556 assessed as inhibition of primary adhesion of bacterial biofilm to silicone disk surface under shaking condition at 4 times MBIC after 30 mins by fluorescence emission using BaclLight Live Dead stain; type: functional, organism-based

SMILES	MBIC90 [1]	MBIC90 [2]	MBIC90 [3]	MBIC [4]	inhibition (INH) [5]	MBIC [6]	inhibition [7]	inhibition [8]	inhibition [9]	inhibition [10]	inhibition [11]	inhibition [12]	inhibition [13]	other results
CCOc1cc(/C=C2\SC(=S)N(c3cccc(F)c3)C2=O)ccc1O	>=100 uM	>=100 uM	>=100 uM	29.7 µM	–	–	–	–	–	–	–	–	–	–
CCOc1cc(/C=C2\SC(=S)N(c3cccnc3)C2=O)ccc1O	–	–	–	–	>=80%	25 µM	Active	inactive	Active	Active	Active	inactive	Active	–
C=CCOc1cc(/C=C2\SC(=S)N(c3ccc(F)cc3)C2=O)ccc1O	–	–	–	–	–	39.7 µM	–	–	–	–	–	–	–	MBIC [14]: 50 µM; MBIC90 [15]: 100 µM
CCOc1cc(/C=C2\SC(=S)N(c3ccc(F)cc3)C2=O)ccc1O	>=100 uM	>=100 uM	>=100 uM	12.5 µM	>=80%	–	Active	inactive	Active	Active	Active	inactive	Active	Activity [16]: Dose-dependent effect; inhibition [17]: Active; MBIC [18]: 35.4 µM; inhibition [19]: inactive; inhibition [20]: Active; MBIC [21]: 21 µM; inhibition [22]: inactive; MBIC90 [23]: 42 µM; inhibition [24]: Active; inhibition [25]: inactive; inhibition [26]: Active
